Bioassay records deposited in PubChem BioAssay by Johns Hopkins Ion Channel Center.
Kir21 block: Kir2.1 (mouse) channel inhibition; B-score at 10 µM; HEK293-Kir2.1, FluxOR thallium flux fluorescence; hits give low values; 0.85% of 310,000 active; AID 1672;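 active = fluorescence ratio B-score at or below minus 3 SD of library scores, with starting-brightness B-score within 2 SD, cut at about -4.2 in these data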;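 note: channel flux triggered by added potassium and thallium sulfate stimulus; B-score of peak minus minimum fluorescence over baseline after thallium stimulus; more negative B-score means stronger Kir2.1 block with less thallium influx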
KCNQ1 inh: inhibitors of human KCNQ1 potassium channel. CHO-K1 KCNQ1, FluxOR thallium flux fluorescence; hits give high values. P51787. B-score at 10 µM. AID 2642. 1.3% of 310,000 active;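 active = compounds whose thallium flux B-score, printed positive for inhibition, exceeds three library SD while starting fluorescence stays within three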;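 note: channel opened by potassium depolarization with thallium stimulus after 20 min compound exposure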
KCNQ1 pot: potentiators or activators of human KCNQ1 potassium channel; P51787; CHO-K1 KCNQ1, thallium flux FluxOR fluorescence; hits give high values; B-score at 10 µM; 0.35% of 310,000 active;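 active = fluorescence ratio B-score, a plate-corrected score, at least three library SD, with initial intensity B-score within 5 SD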
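System: CHO-K1 cells stably expressing KCNQ1 / Medium: assay buffer for compound exposure, DMSO matched across wells / Reagent: thallium- and potassium-containing depolarizing buffer / Compound: one concentration, matched DMSO / Incubation: 20 min compound pretreatment at room temperature / Measured by: kinetic FluxOR fluorescence, 10 s baseline plus 110 s post-stimulus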
KCNK9 inh: blocks the human KCNK9 two-pore domain potassium channel; HEK293 KCNK9, FluxOR thallium flux fluorescence; hits give low values; 1.2% of 310,000 active; B-score at 10 µM; Q9NPC2;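 active = ratio B-score over 3 SD below the library mean, with starting fluorescence within 5 SD of its mean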;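 note: negative B-score means less thallium flux so channel inhibition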
KCNK3 block: human KCNK3 channel inhibition, primary screen; O14649; CHO-KCNK3 thallium flux, FluxOR fluorescence; hits give low values; 0.84% of 340,000 active; B-score at 10 µM;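 active = B-score under library mean minus 4 SD, starting fluorescence ratio at most library mean plus 5 SD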;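 note: more negative B-score means stronger inhibition of thallium flux through KCNK3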
Target sequence (O14649 whole entry, looked up): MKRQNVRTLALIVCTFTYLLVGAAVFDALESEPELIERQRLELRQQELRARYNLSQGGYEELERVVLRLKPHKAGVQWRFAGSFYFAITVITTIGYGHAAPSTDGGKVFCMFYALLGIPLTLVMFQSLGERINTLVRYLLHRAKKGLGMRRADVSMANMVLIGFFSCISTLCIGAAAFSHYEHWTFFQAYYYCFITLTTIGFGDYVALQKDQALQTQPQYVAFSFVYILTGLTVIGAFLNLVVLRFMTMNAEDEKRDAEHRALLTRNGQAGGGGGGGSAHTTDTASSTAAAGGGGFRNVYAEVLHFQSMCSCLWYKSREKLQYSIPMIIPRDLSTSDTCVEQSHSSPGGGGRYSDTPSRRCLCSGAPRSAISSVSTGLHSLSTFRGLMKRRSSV
hERG protect: hERG (human) protection from proarrhythmic block. AID 1511. Q12809. 0.51% of 310,000 active. activation (rescue from dofetilide block), less the hit threshold, % at 10 µM. CHO-hERG, FluxOR thallium flux, dofetilide IC70 present;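 active = activation above the mean of controls blocked by dofetilide plus 5 SD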;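 note: thallium influx through hERG after potassium depolarization seen as dye fluorescence rise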
KCNK9 block conf: confirmation of human KCNK9 potassium channel inhibitors; HEK293 KCNK9 cells, FluxOR thallium flux fluorescence; 43% of 4,900 active; inhibition, % at 10 µM; shares compounds with KCNK9 inh;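 active = thallium signal inhibited by more than 5 SD of the compound-free buffer control wells, on both duplicate plates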;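 note: 0% = assay buffer control wells without compound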
Kir2-1 spec: selectivity of KCNK9 modulators against mouse Kir2.1; AID 492993; Kir2.1 cells, FluxOR thallium flux fluorescence; 4% of 4,900 active; shares compounds with KCNK9 inh; inhibition, % at 10 µM;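 active = thallium signal drop more than 5 SD beyond the mean of the no-compound control wells, seen in both duplicate plates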;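 note: signal is fluorescence rise after thallium addition divided by baseline fluorescence; plate controls were assay buffer only for no effect and full block by chlorpromazine control for full effect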
HEK293 Tl ctr: non-induced cell nonspecific activity of KCNK9 modulators; shares compounds with KCNK9 inh; non-induced KCNK9-HEK293, FluxOR thallium flux; inhibition, % at 10 µM; 40% of 4,900 active; AID 492997;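 active = thallium signal drop beyond 5 SD of the untreated control mean, on both duplicate plates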;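 note: plate controls were buffer only IC0 wells for no effect and SID17386958 at its maximal inhibitory level for full effect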
* marks the source's active call; other numbers are inactive results; i = inactive; x = no result shown. The list is not random: actives were taken first. Their share in the collection is about 3.8%.

SMILES	Kir21 block	KCNQ1 inh	KCNQ1 pot	KCNK9 inh	KCNK3 block	hERG protect	KCNK9 block conf	Kir2-1 spec	HEK293 Tl ctr
COc1ccccc1C/C(N)=N/OC(=O)COc1ccc(C)cc1C	-1.9	i	i	i	i	-12	i	i	i
CCCCN(CC)C(=O)CSc1nc2n[nH]c(C)c2c(=N)n1-c1cccc(C)c1	-0.4	i	i	-9.2*	i	-3	34%*	i	i
Cc1ccccc1OCC(=O)N1CCc2ccccc2C1	0.08	i	i	i	i	-6	x	x	x
N#Cc1cccc(C(=O)OCC(=O)c2ccc3c(c2)NC(=O)CO3)c1	-0.28	i	i	i	i	-14	x	x	x
Cc1ccc(NC(=O)C2CCCN2S(=O)(=O)c2ccc(-c3ccc(=O)[nH]n3)s2)c(C)c1 (centres undefined)	-1.5	i	i	i	i	-5	x	x	x
C=CCn1c(SCc2cc(C(C)=O)ccc2OCC)nc2ccccc2c1=O	1.2	i	i	-13*	i	-6	66%*	i	43%*
CSCc1cc(N2CCOCC2)nc(SCc2ccc(Cl)c(Cl)c2)n1	-1.2	i	i	-9.2*	i	-3	31%*	i	38%*
O=C1NC(=O)/C(=C\c2ccccc2OCc2ccccc2)S1	0.01	i	i	i	i	-8	x	x	x
Cc1ccc(C2OC(=O)C=C2c2ccccc2)cc1 (centres undefined)	-1.4	i	i	i	i	-2	x	x	x
CC(C)(C)n1nnnc1C(c1cccs1)N1CCCc2ccccc21 (centres undefined)	0.76	i	i	-9.9*	i	-7	i	i	i
CN1CCN(Cc2cccc(Oc3ccccc3)c2)CC1	-0.38	i	i	i	i	-10	x	x	x
CCOC(=O)c1sc(NC(=O)CCN2CCN(CC)CC2)c(C(=O)OCC)c1C	0.87	i	i	i	i	-15	x	x	x
CC(C)CC(NC(N)=O)C(=O)OCC(=O)N(Cc1ccccc1)Cc1ccccc1 (centres undefined)	-0.54	i	i	i	i	-4	x	x	x
COc1ccc(-c2nn(C)c3sc(C(=O)NCc4ccco4)cc23)cc1OC	0.64	i	i	i	i	-1	x	x	x
Fc1ccc(C2c3[nH]c4ccccc4c3CCN2Cc2ccoc2)cc1 (centres undefined)	-1.7	i	i	i	i	-9	i	i	i
CCOc1ccc(C(=O)n2cc(C(=O)OC)c3ccccc32)cc1OCC	0.13	i	i	i	i	-2	x	x	x
Cc1cccc(Nc2nc(NCc3ccco3)c3ccccc3n2)c1	-14*	10*	i	-8.1*	i	-25	49%*	86%*	i
Cc1cc(C)n(CCc2nc(-c3ccc(F)cc3)cs2)n1	-0.03	i	i	i	i	-11	x	x	x
O=C(COc1ccc2c(c1)CCC2)N1CCN(c2cccc(C(F)(F)F)c2)CC1	0.6	i	i	i	i	-4	i	i	i
CCCCCC(=O)O[C@]1(C(C)=O)CC[C@H]2[C@@H]3CCC4=CC(=O)CC[C@]4(C)[C@H]3CC[C@@]21C	0.01	12*	i	-13*	-10*	-5	66%*	i	45%*
C=CCSc1nc2c(c(=N)n1CC=C)C1CCCC1S2 (centres undefined)	-0.31	i	i	-18*	i	-8	i	i	36%*
COc1ccc2c(c1)C(=NNc1ccc(C(=O)O)cc1)c1cc(OC)ccc1-2	1.8	i	i	i	i	-8	i	i	i
Cc1noc(C)c1NC(=O)N(C)C[C@H]1Oc2ccc(NC(=O)Cn3cnnn3)cc2C(=O)N([C@H](C)CO)C[C@@H]1C	x	x	x	x	i	x	x	x	x
COc1ccc(Br)cc1CN(C)CC(=O)Nc1ccccc1Cl	-5.4*	i	i	-8.7*	i	-14	34%*	36%*	36%*
COc1ccc([N+](=O)[O-])cc1NC(=O)C(C)Sc1nc(-c2ccccc2)cs1 (centres undefined)	-1.6	i	i	-8.1*	i	-13	i	i	31%*
SMILES	Kir21 block	KCNQ1 inh	KCNQ1 pot	KCNK9 inh	KCNK3 block	hERG protect	KCNK9 block conf	Kir2-1 spec	HEK293 Tl ctr
Cc1ccc2[nH]nc(C(=O)N3CCCC(C(=O)c4ccc(Cl)cc4)C3)c2c1 (centres undefined)	0.24	i	i	i	i	-3	i	i	i
CN(C(=O)CSc1nc2ccc(Br)cc2c(=O)n1Cc1ccco1)C1CCS(=O)(=O)C1 (centres undefined)	1.2	i	i	i	i	-19	x	x	x
Cc1ccc(N(Cc2cc3cc(C)ccc3[nH]c2=O)S(=O)(=O)c2ccccc2)cc1	0.55	i	i	i	i	-4	x	x	x
O=C(CSc1nc2ccccc2c(=O)n1Cc1ccco1)N1CCN(c2ccccc2)CC1	0.71	i	i	i	i	-22	x	x	x
O=C(NNC(=O)c1cccnc1)Nc1ccc([N+](=O)[O-])cc1	-0.66	i	i	i	i	-8	x	x	x
CCOc1cccc(OCCOCCOc2ccccc2C(C)=O)c1	-1	i	i	i	i	-9	x	x	x
COC(=O)CN1C(c2ccc(Cl)cc2)=Nc2ccc(Cl)cc2C1c1ccccc1 (centres undefined)	-0.83	i	i	-10*	i	-12	32%*	i	42%*
O=S(=O)(Nc1nc(SCc2ccc(Cl)cc2)n[nH]1)c1ccc(F)cc1	-10*	i	i	-11*	i	-6	28%*	38%*	42%*
O=C(NN1C(=O)C2C(c3ccccc3)C=CC(c3ccccc3)C2C1=O)c1cccc(Br)c1 (centres undefined)	0.66	i	i	-12*	i	11*	62%*	i	37%*
CCc1ccc(Nc2n[n+](-c3ccccc3)c(-c3c(Cl)cccc3Cl)s2)cc1	-1.3	i	i	i	i	-25	x	x	x
COc1ccccc1Nc1nc(-c2cccc(N3C(=O)c4ccccc4C3=O)c2)cs1	-0.02	i	i	i	i	-1	i	i	i
O=C(NCCC1CCCCN1S(=O)(=O)c1ccc(F)cc1)C(=O)NCc1cccnc1 (centres undefined)	-0.93	i	i	i	i	-18	x	x	x
